# Source: PubChem BioAssay
# EphB4 ephrin blk – EphB4-ephrin-B2 interaction antagonists, primary screen, biochemical, TNYL-RAW peptide probe, fluorescence polarization | Ephrin type-B receptor 4 (Homo sapiens), P54760 | EphB4 LBD / TNYL-RAW-Alexa532 peptide | inhibition, % at 7 µM | 0.15% of 97,000 active;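 active means inhibition above the screen-wide mean inhibition plus 3 SD, cut at about 15% in these data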;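 further: 0% = DMSO wells and 100% = excess unlabeled TNYL-RAW peptide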
# Target sequence (P54760 whole entry, looked up, the tested form may be a part): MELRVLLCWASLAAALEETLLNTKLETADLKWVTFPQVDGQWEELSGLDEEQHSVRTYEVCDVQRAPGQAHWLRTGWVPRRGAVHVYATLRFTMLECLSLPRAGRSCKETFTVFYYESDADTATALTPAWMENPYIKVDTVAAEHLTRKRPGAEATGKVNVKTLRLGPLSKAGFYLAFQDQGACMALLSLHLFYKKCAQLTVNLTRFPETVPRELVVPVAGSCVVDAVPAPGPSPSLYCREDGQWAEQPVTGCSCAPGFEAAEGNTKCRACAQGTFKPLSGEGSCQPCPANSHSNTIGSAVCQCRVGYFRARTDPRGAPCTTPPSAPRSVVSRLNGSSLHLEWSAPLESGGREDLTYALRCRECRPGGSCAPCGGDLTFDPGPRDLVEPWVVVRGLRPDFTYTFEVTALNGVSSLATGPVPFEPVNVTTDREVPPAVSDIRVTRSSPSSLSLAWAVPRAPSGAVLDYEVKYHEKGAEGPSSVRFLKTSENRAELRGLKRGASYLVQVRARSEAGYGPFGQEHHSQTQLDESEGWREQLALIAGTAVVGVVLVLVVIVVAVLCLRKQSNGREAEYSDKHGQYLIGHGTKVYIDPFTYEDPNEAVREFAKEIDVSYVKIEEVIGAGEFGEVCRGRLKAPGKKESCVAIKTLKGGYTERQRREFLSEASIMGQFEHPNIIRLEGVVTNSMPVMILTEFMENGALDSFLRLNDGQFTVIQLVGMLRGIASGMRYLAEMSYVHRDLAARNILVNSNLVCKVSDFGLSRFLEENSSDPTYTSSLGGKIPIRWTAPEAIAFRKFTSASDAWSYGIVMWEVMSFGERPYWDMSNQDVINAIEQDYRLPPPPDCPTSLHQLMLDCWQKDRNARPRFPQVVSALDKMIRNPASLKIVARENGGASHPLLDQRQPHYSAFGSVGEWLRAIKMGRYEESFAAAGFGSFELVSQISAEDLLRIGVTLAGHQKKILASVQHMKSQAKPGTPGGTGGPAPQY
# PostGolgi yeast – phenotypic screen on post-Golgi transport, primary screen. inhibition, % at 10 µM. 0.9% of 98,000 active. AID 739, 2007. post-Golgi transport phenotypic cell assay;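 further: yeast cells grown in 1536-well plates; yeast grown about 18 h at 30C before absorbance read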
# E coli WT exp – growth inhibitors of wild-type E. coli, primary screen, strain BW25113, expanded library, OD600. OD600 absorbance. growth inhibition, % at 100 µM. 0.15% of 98,000 active. AID 710, 2007;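 active means growth inhibition above about 50% at one test dose, limit read from the data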;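 further: growth measured after 20 h incubation at 37 °C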
# Ecoli tolC – growth inhibitors of E. coli tolC mutant, primary screen, strain BW25113 ΔtolC::kan, 384-well | 2.2% of 65,000 active | growth inhibition, % at 10 µM (by protocol) | OD615;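 active means growth inhibition at or above a cutoff equal to the mean over every tested compound plus 3 SD, cut at about 60% in these data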;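 further: growth measured after 20 h incubation at 37 °C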
#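 Test system: tolC-deleted E. coli BW25113 | Medium: LB with kanamycin 50 µg/mL | Compound dosing: Single concentration, 10 µM final per compound | Schedule: 37 °C, 20 h exposure | Measured by: OD at 615 nm | Evaluation: Percent growth inhibition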
# PostGolgi ctrl – growth inhibition of yeast control strain, primary screen, counter-screen for post-Golgi transport modulator project | efflux-deficient yeast background strain, growth absorbance A615, 16 h | inhibition, % at 10 µM | 5% of 98,000 active | AID 738, 2007
# An asterisk follows results filed as active; x = not tested or not shown. An excerpt weighted towards active compounds, which were near 6% of everything screened. Unless noted, no stated cut-off is given here; in the data, active means inhibition above about 30%; inactive means the rest.
SMILES,EphB4 ephrin blk,PostGolgi yeast,E coli WT exp,Ecoli tolC,PostGolgi ctrl
CCOc1ccc(OCCOc2ncnc3ccccc23)cc1,4,3,3,x,8
COc1ccc(/C=N/NC(=O)c2ccc3ccccc3c2)cc1OS(=O)(=O)c1ccc(NC(C)=O)cc1,-12,4,-9,x,-8
C=C(C)C1Cc2c(C)nn(-c3ccccc3)c2C1 (centres undefined),4,-8,-3,2,16
CCC(C)N(NC(C)=O)c1nc(Cl)nc(NC(C)C)n1 (centres undefined),1,-10,7,x,-2
Cn1c(-c2ccc[nH]c2=O)nc2cc(Cl)ccc21,-3,2,-4,x,0
Cc1oc(-c2ccccc2F)nc1CS(=O)(=O)CC(=O)N1CCc2ccccc21,x,-6,-3,-5,10
COCCNC(=O)CSc1nc2cc3c(cc2c(=O)n1Cc1ccco1)OCO3,1,6,0,x,0
CC(C)c1noc2ncc(C(=O)c3cc(Cl)cc(Cl)c3O)cc12,8,-13,0,x,12
Cc1ccc(N(C(=O)C2CCCC2)C2C=CS(=O)(=O)C2)cc1 (centres undefined),0,5,1,5,39*
O=C(Nc1ccccc1)Nc1cccc2cccnc12,-4,-4,-8,36,24
C=CCCCCCCCCC(=O)NNC1=CC(=O)CC(C)(C)C1,-5,-3,-3,x,12
CCCCCCn1c(CN2CCCCC2C)nc2c1c(=O)n(C)c(=O)n2C (centres undefined),-7,x,x,16,x
O=C(NCc1ccccc1)NS(=O)(=O)c1ccccc1Cl,x,30*,14,-12,-4
COc1ccc(CCN2C(=O)C3CC(C)=C(C)CC3C2=O)cc1OC (centres undefined),0,3,-15,x,28
CSc1nc(N)nc(SCCS(=O)(=O)c2ccc(Cl)cc2)c1C#N,-4,2,-24,48,58*
Cc1cc(NS(=O)(=O)c2ccc(C3CCCCC3)cc2)no1,-7,8,0,49,34*
O=c1c2c3n(c(=S)nc2[nH]n1-c1ccccc1)CCCCC3,5,7,1,x,62*
CCC(=O)N1CCN(c2cc3c(cc2F)c(=O)c(C(=O)O)cn3CC)CC1,x,x,x,100*,x
CCN1CCN(S(=O)(=O)c2ccc3ccccc3c2)CC1,0,-1,7,x,6
COCCn1c(SCc2nnc(-c3ccccc3)o2)nc2sc3c(c2c1=O)CCC3,0,9,-8,20,96*
CC(C)NC(=O)CSc1nncn1-c1ccccc1,x,4,-2,-6,33*
Cc1cccc(Nc2ccccc2C(=O)OCC(=O)N2CCOCC2)c1C,7,3,-10,29,35*
Cc1ccc(/C(N)=N/OC(=O)c2cccc(F)c2)cc1,1,-3,11,x,44*
CCOC(=O)C(NC(=O)CC)(N1CCc2ccccc2C1)C(F)(F)F (centres undefined),-1,-19,3,x,3
O=C(CN1CCN(c2ccccc2)CC1)Nc1ccc(Oc2ccccc2)cc1,-7,4,-21,x,42*
SMILES,EphB4 ephrin blk,PostGolgi yeast,E coli WT exp,Ecoli tolC,PostGolgi ctrl
Cc1ccc2nc(-c3ccncc3)cc(-c3ccccc3)c2c1,4,7,-8,x,42*
Nc1c(C(=O)OCC2CCCO2)c2nc3ccccc3nc2n1C1CCCC1 (centres undefined),-9,9,11,41,48*
CCOC(=O)N1CCN(S(=O)(=O)c2ccc(OCC)c3ccccc23)CC1,0,-19,-13,65*,19
Cc1ccc2nc(NC(=O)Cc3cccs3)sc2c1,3,9,5,x,3
Cc1ccc(OCn2c(=O)sc3ccccc32)cc1,2,6,6,58,6
NC(=O)CSc1nc2scc(-c3ccco3)c2c(=O)n1-c1ccccc1,-3,-15,-3,3,-5
Cc1cccc(NS(=O)(=O)c2cc(C(=O)N3CCc4ccccc4C3)ccc2Cl)c1C,-7,97*,-10,x,74*
COc1ccc(-c2cn3c4c(sc3n2)CCCC4)cc1,-2,-9,-4,40,17
O=c1[nH]cnc2c([N+](=O)[O-])cccc12,-5,-2,3,x,32*
Cc1ccc(NC(=O)NC2CCCN2S(=O)(=O)c2ccc(Cl)cc2)cc1 (centres undefined),2,-8,2,x,33*
COc1cccc(NC(=O)CN2CCN(c3ccccc3F)CC2)c1,-3,-8,1,8,32*
O=C(O)c1cc(N2C(=O)C3CC=CCC3C2=O)ccc1NCc1cccnc1 (centres undefined),8,-6,5,x,1
CCOC(=O)CSc1nc(NC#N)nc(N(CC)CC)n1,-3,10,-8,18,10
CC(=O)N(Cc1c(C)nn(-c2ccccc2)c1Cl)c1ccc(Cl)cc1,-5,15,5,x,35*
Cn1c(-c2sc3ccccc3c2Cl)n[nH]c1=S,1,10,-1,x,22
C=CCc1c(C)nc(SC)nc1Nc1ccc(C)cc1,1,-12,-10,x,32*
CCc1ccc(N(CC(=O)Nc2nc3ccc(C)cc3s2)S(=O)(=O)c2c(C)noc2C)cc1,1,2,-19,x,32*
CCc1ccc2c(Cl)c(C(=O)N/N=C/c3c[nH]c4ccccc34)sc2c1,-5,1,-7,x,42*
CCOc1ccc(/C=N/n2c(SC)nnc2-c2ccccc2)cc1OCC,2,-1,-9,x,21
N#Cc1c(NC(=O)c2ccc(Cn3cc(Br)cn3)o2)sc2c1CCCCCC2,-1,-3,-16,61*,4
C1CCC(C23CC4CC(CC(C4)C2)C3)NC1 (centres undefined),3,x,x,x,x
CC(C)(C)C(=O)C(CO)(Oc1ccc(Cl)cc1)n1cncn1 (centres undefined),x,99*,8,0,95*
CCN(CC)c1ccc(NC(=O)COc2ccc(C)cc2)cc1,1,x,x,15,x
Nc1nc(-c2ccc3c(c2)OCCO3)cs1,x,1,17,4,2
CCCCCn1c(N2CCC(Cc3ccccc3)CC2)nc2c1c(=O)[nH]c(=O)n2C,1,x,x,71*,x
CCN=c1scc(-c2ccc3c(c2)NC(=O)CO3)n1N=C1CCCC1,-12,-6,-4,13,7
N/C(=N/O)c1nc(N2CCCCC2)nc(N2CCCCC2)n1,3,0,3,56,-5
COCCCN=C(c1ccco1)n1c(=S)nc(-c2ccco2)n(CCCOC)c1=S,0,1,4,-12,21
CC1CCCC(C)N1C(=O)CN1C(=O)C(C)(C)Oc2ccc(C(=O)NC3CCCC3)cc21 (centres undefined),0,-5,8,-10,3
